miR-122 sensor: miR-122 Renilla sensor signal increase in Huh7, primary screen, miR-122 inhibitor project, cell-based, single point, plate reader. Huh7 miR-122 Renilla luciferase sensor, 48 h; neutral wells = 0, positive control = 100. activation (reporter increase), % at 12.5 µM. 0.3% of 340,000 active;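 active means mean replicate activation score at least 90 and every replicate individually at or above 90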;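 further: higher luciferase means less miR-122 activity so hits act as miR-122 inhibitors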
CAL PDZ FP-1: untagged CAL PDZ binding inhibitors, primary screen, biochemical, fluorescence polarization, HTS. inhibition, % at 24.9 µM. 0.92% of 300,000 active. purified CAL PDZ, TMR-peptide fluorescence polarization, 1 h. Golgi-associated PDZ and coiled-coil motif-containing protein (Homo sapiens), Q9HD26;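 active means mean inhibition of at least 30% with at least half of replicates also reaching 30%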
PglD inh: C. jejuni PglD acetyltransferase inhibitors, primary screen, biochemical, DTNB colorimetric, single point; UDP-N-acetylbacillosamine N-acetyltransferase PglD (Campylobacter jejuni); purified PglD enzyme, DTNB colorimetric CoA detection; inhibition, % at 12.5 µM; 0.098% of 360,000 active; in the data active means inhibition above about 16%, passing the limit was not always enough
Cneo AK release: Cryptococcus neoformans cell lysis inducers, primary screen, AK release luminescence, single concentration; C. neoformans lysis, adenylate kinase release luminescence, 4 h; normalised: neutral wells 0, clomiphene wells 100; lysis activity, % at 15 µM; 0.2% of 360,000 active; AID 651654, 2012;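 active means mean lysis activity across replicates of at least 80%, whatever share of replicates individually reach that level; inactive means mean lysis activity below 80%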
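read-out = cell lysis signal | test system = log-phase Cryptococcus neoformans yeast cells | input = cells at 5 × 10^6 per mL | medium = fresh YPD growth medium | signal = luminescent adenylate kinase detection reagent | timing = 4 h at 37 °C static, read 1 h later | dosing = single dose | controls = Clomiphene as positive lysis control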
CAL PDZ FP-2: CAL PDZ peptide-binding inhibitors, primary screen, biochemical, fluorescence polarization, Cer-tagged CAL PDZ, HTS; Golgi-associated PDZ and coiled-coil motif-containing protein (Homo sapiens), Q9HD26; purified CAL PDZ, TMR-peptide fluorescence polarization, 1 h; inhibition, % at 20 µM; 0.02% of 330,000 active; AID 504414, 2011;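 active means highest replicate inhibition of at least 40%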
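System: purified tagged CAL PDZ domain construct (CerCALP). Schedule: 1 h incubation at room temperature before polarization reading. Medium: 25 mM sodium phosphate pH 7.4, 150 mM NaCl, TCEP, IgG, Thesit. Read-out: percent inhibition from loss of millipolarization. Measured by: FP readout, S and P plane fluorescence. Probe or stimulus: fluorescent TMR peptide probe.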
Each line names hits and unclear results; the compound was inactive in the other large screens; [ ] = another dose, or the depositor's remark. Most compounds without a hit are left out; they make up all but 1.1% or so of the library.

CCCNC(=O)[C@H]1[C@H](CO)[C@H]2Cn3c(ccc(-c4ccccc4)c3=O)[C@H]2N1C(=O)c1ccccc1F	none (no result: CAL PDZ FP-1, CAL PDZ FP-2)
CC1CCCN(S(=O)(=O)c2ccc(Br)s2)C1 (stereo unspecified)	none
O=C(O)CCC(=O)Nc1ccccc1C(=O)Nc1ccccc1	miR-122 sensor 115
CC(C)(C)NC(=O)COC(=O)CCC(=O)c1ccc(Cl)cc1	none (no result: miR-122 sensor, PglD inh, Cneo AK release)
O=C(O)C[C@@H]1C[C@H]2c3cc(NS(=O)(=O)c4ccc(F)cc4)ccc3O[C@H]2[C@@H](CO)O1	none (no result: CAL PDZ FP-1, CAL PDZ FP-2)
C[C@@H]1CN([C@H](C)CO)C(=O)c2cc(NS(=O)(=O)c3ccccc3)ccc2O[C@H]1CN(C)C(=O)NC1CCCCC1	Cneo AK release 96 (no result: CAL PDZ FP-1, CAL PDZ FP-2)
O=C1c2ccccc2C2=Nc3ccccc3SC(c3cccc(F)c3)C12 (stereo unspecified)	miR-122 sensor 246
CCCNC(=O)N1[C@@H](CO)[C@@H](c2ccc(-c3ccccc3)cc2)[C@@H]1CNC(C)=O	Cneo AK release 88 (no result: CAL PDZ FP-1, CAL PDZ FP-2)
COc1ccccc1CN1C[C@H](C)[C@H](OC)CN(C)C(=O)c2cc(NC(C)=O)ccc2OC[C@@H]1C	none (no result: miR-122 sensor, CAL PDZ FP-1, CAL PDZ FP-2)
CN(C)CC(=O)Nc1ccc2c(c1)[C@@H]1C[C@H](CC(=O)NCc3ccccc3)O[C@@H](CO)[C@@H]1O2	none (no result: CAL PDZ FP-1, CAL PDZ FP-2)
Nc1nonc1C(=O)N1CCCC1	miR-122 sensor 247
CCN(CC)c1ccc2c(-c3ccc(S(=O)(=O)O)cc3S(=O)(=O)[O-])c3ccc(=[N+](CC)CC)cc-3oc2c1	CAL PDZ FP-1 active, CAL PDZ FP-2 171 (no result: miR-122 sensor)
COc1ccc(S(=O)(=O)Nc2ccc3c(c2)CC(=O)N([C@@H](C)CO)C[C@H](C)[C@H](CN(C)C(=O)Nc2ccccc2)O3)cc1	none (no result: CAL PDZ FP-1, CAL PDZ FP-2)
COc1ccc(C(=O)Nc2ccnn2C2CCN(C(=O)c3cccnc3)CC2)cc1	none
O=C(Nc1cccc(C(=O)N2CCCCC2)c1)C1CC1	CAL PDZ FP-1 81
O=C(Nc1ccc2ccccc2c1)c1ccccc1Cl	none (no result: CAL PDZ FP-1, CAL PDZ FP-2)
CC(=O)N1[C@H](CNC(=O)C2CC2)[C@@H](c2ccc(-c3ccccc3)cc2)[C@@H]1CO	miR-122 sensor 200[16.7 µM] (no result: CAL PDZ FP-1, CAL PDZ FP-2)
CSc1ccc(S(=O)(=O)NC2CCCCCC2)cc1	miR-122 sensor 103
CCC(=O)N[C@H]1C=C[C@H](CC(=O)NCc2ccccc2F)O[C@H]1CO	none (no result: CAL PDZ FP-1, CAL PDZ FP-2)
CC=Cc1ccc2n(c1=O)C[C@H]1[C@H](CO)[C@@H](C(=O)N3CCc4ccccc4C3)N(C(=O)C3CC3)[C@@H]21 (mixture of isomers)	Cneo AK release 90 (no result: miR-122 sensor, CAL PDZ FP-1, CAL PDZ FP-2)
C[C@@H]1CN([C@H](C)CO)C(=O)c2cc(-c3cccc(C#N)c3)cnc2O[C@@H]1CN(C)C(=O)c1cnccn1	none (no result: miR-122 sensor, CAL PDZ FP-1, CAL PDZ FP-2)
COc1cc2c(cc1OC)C(c1cc3ccc(C)cc3[nH]c1=O)N(C(=O)c1ccco1)CC2 (stereo unspecified)	CAL PDZ FP-1 41
C#Cc1ccc(NC(=O)C2(C)CCN2C(=O)CC(c2ccccc2)c2ccccc2)cc1 (stereo unspecified)	none (no result: CAL PDZ FP-1, CAL PDZ FP-2)
COc1ccc(NC(=O)CC#N)cc1OC	CAL PDZ FP-1 30 (no result: CAL PDZ FP-2)
O=C(C[C@H]1CC[C@H]2[C@@H](COC[C@H](O)CN2CC2CC2)O1)NCc1ccc(Cl)cc1	none (no result: CAL PDZ FP-1, CAL PDZ FP-2)
COc1ccccc1C(=O)N/N=C/C(C)=C/c1ccccc1	CAL PDZ FP-1 35
COC(=O)c1cc(S(=O)(=O)N2CCCC(C)C2)c[nH]1 (stereo unspecified)	CAL PDZ FP-1 78
O=C(COC(=O)c1cc(=O)c2ccccc2o1)NCc1ccccc1	CAL PDZ FP-1 50
CC=Cc1ccc2n(c1=O)C[C@@H]1[C@@H](CO)[C@H](C(=O)N3CCCCC3)N(Cc3ccccc3)[C@H]21 (mixture of isomers)	Cneo AK release 106 (no result: CAL PDZ FP-1, CAL PDZ FP-2)

Assay outcomes (PubChem BioAssay)
